What was measured:
Mus musculus = assay: Antinociceptive activity in po dosed Swiss albino mouse assessed as reduction in number of acetic acid-induced writhing counted 5 mins after acetic acid challenge counted for 10 mins; assay type: functional; conditions: read-out: MED
Method in brief: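 Male Swiss albino mice (23-25 g) dosed orally, then given 0.6% acetic acid (10 mL/kg) ip. Stretching movements counted for 10 min, starting 5 min after the acetic acid. Control group received CMC. At least 7 mice/group; mean ± SEM, ANOVA with Fisher's PLSD.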

J774 = assay: Selectivity index, ratio of IC50 for COX1 in mouse J774 cells […]; assay type: cell-based
[1] = biological target: Prostaglandin G/H synthase 1 (Homo sapiens, UniProt P23219); assay: Inhibition of COX1 in human whole blood assessed as reduction in TXB2 generation
Method in brief: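 Clotting assay in whole blood from three healthy volunteers with no NSAID for 2 weeks. Compounds in DMSO were added at 0.1-300 µM final. Blood clotted in glass tubes at 37 °C for 1 h. Serum TXB2 was measured by RIA as a reflection of platelet COX-1 activity driven by endogenous thrombin.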

[2] = biological target: T1, Prostaglandin G/H synthase 2 (Homo sapiens) (UniProt P35354); assay: (§1) Inhibition of COX2 in human whole blood assessed as reduction in LPS-induced PGE2 generation pre-treated prior to LPS-challenge
T1 sequence (whole entry): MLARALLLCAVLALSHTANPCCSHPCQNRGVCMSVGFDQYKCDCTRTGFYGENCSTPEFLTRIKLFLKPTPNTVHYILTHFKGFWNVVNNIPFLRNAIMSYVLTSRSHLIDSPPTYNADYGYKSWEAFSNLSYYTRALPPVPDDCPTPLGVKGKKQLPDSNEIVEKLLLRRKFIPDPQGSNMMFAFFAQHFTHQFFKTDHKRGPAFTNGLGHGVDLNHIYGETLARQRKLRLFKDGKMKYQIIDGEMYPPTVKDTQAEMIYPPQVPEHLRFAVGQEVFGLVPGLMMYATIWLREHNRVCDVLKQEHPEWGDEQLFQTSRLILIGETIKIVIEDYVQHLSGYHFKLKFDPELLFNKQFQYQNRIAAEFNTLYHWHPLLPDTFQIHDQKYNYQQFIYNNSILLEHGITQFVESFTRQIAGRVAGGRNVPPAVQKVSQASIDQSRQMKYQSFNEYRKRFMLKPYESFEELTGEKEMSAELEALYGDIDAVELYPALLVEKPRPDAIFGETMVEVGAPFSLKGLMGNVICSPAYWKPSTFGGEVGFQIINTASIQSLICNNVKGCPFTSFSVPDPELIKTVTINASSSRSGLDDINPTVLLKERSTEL
Method in brief: (§2)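 Heparinized whole blood came from three healthy volunteers pretreated with aspirin 300 mg 48 h before sampling to suppress platelet COX-1. Compounds in DMSO were added at 0.1-300 µM final. Blood was incubated with LPS 10 µg/mL for 24 h at 37 °C. Plasma PGE2 was measured by RIA.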

[3] = biological target: T2, Prostaglandin G/H synthase 2 (Homo sapiens, UniProt P35354); assay: as §1; method in brief: as §2
T2 sequence (P35354 whole entry): T1 sequence (whole entry)

Rattus norvegicus [4] = assay: Antiinflammatory activity in Sprague-Dawley/Wistar rat assessed as decrease in carrageenan-induced paw edema at 10 mg/kg, po administered 3 hrs 30 mins after carrageenan-challenge measured after 60 mins (reference value: 2.48 +/- 0.06 mL); assay type: functional
Rattus norvegicus [5] = assay: Antiinflammatory activity in Sprague-Dawley/Wistar rat assessed as decrease in carrageenan-induced hyperalgesia at 10 mg/kg, po administered 4 hrs after carrageenan-challenge measured after 120 mins (reference value: 31.4 +/- 3.7 g); assay type: functional
Rattus norvegicus [6] = assay: Antiinflammatory activity in Sprague-Dawley/Wistar rat assessed as decrease in carrageenan-induced hyperalgesia at 10 mg/kg, po administered 4 hrs after carrageenan-challenge measured after 60 mins (reference value: 33.9 +/- 3.7 g); assay type: functional

Sequence of Prostaglandin G/H synthase 1 (P23219 whole entry): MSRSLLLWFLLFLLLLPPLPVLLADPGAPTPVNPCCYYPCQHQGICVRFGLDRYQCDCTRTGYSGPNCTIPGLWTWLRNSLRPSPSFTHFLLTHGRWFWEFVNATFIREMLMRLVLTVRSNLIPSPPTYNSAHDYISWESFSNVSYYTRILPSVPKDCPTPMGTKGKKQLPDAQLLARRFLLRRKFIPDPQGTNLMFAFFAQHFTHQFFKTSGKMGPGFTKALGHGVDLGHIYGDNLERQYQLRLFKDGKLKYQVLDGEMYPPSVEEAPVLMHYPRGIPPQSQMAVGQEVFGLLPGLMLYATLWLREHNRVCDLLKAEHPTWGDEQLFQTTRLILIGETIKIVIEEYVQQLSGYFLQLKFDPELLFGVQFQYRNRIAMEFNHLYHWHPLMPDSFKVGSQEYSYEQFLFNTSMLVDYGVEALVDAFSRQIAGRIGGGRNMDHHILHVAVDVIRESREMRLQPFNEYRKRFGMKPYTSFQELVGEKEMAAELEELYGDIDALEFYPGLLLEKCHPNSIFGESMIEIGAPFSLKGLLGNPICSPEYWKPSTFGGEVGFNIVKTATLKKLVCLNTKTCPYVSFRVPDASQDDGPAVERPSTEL

Q: With `Cc1c(CCOCCO[N+](=O)[O-])cc(-c2ccc(S(C)(=O)=O)cc2)n1-c1ccc(F)cc1` as the compound, how does the minimal effective dose (Mus musculus) read?
A: 10 mg/kg

Q: What about the Ratio IC50 (J774) of the same compound?
A: > 714

Q: And the IC50 [1]?
A: 31.2 µM

Q: What about the IC80 [1] of the same compound?
A: 63.3 µM

Q: And the inhibition [1]?
A: Dose-dependent effect

Q: And the IC80 [2]?
A: 2.26 µM

Q: And the inhibition [2]?
A: Dose-dependent effect

Q: And the IC50 [3]?
A: 0.64 µM

Q: And the Activity (Rattus norvegicus [4])?
A: 1.87 mL

Q: And the Activity (Rattus norvegicus [5])?
A: 48.3 g

Q: And the Activity (Rattus norvegicus [6])?
A: 52.6 g
